Assay results from different studies.
Each line is one published result; the experiments were not run side by side. ≈ marks a conversion by molar mass, not a printed value.

| SMILES | tested on | test | test system | setting | measurement | result |
| --- | --- | --- | --- | --- | --- | --- |
| Cc1sc(CNCCCNc2cc(=O)c3ccccc3[nH]2)c(I)c1C | Plasmodium falciparum | parasite growth, SYBR Green | 3D7 |  | EC50 | 339 nM |
| CC(C(=O)NCCc1ccccc1)c1cccc(C(OC(=O)NCCc2ccccc2)c2ccccc2)c1 (stereo not shown) | FM3A | cell growth or viability |  | 48 h | IC50 | 13000 nM |
| C[C@@]1(O)CC[C@@]2(C)[C@@H](CC[C@@H]3[C@@H]2CC[C@]2(C)[C@@H]([N+](=O)[O-])CC[C@@H]32)C1 |  | 6 Hz seizures | mouse | intraperitoneal | ED50 | 8.8 mg/kg |
| CCN(CC)CCCC(C)Nc1ccnc2cc(Cl)ccc12 (stereo not shown) | Plasmodium falciparum | parasite growth | W2 | drug-resistant strain, blood stage | IC50 | 0.1 µg/mL |
| CC(=O)c1c(Cc2ccccc2Cl)c[nH]c1C | Plasmodium falciparum | parasite growth, SYBR Green | 3D7 |  | EC50 | 140 nM |
| CC(C(=O)NOCc1ccccc1)c1cccc(C(OC(=O)NOCc2ccccc2)c2ccccc2)c1 (stereo not shown) | FM3A | cell growth or viability |  | 48 h | IC50 | 11000 nM |
| CCOc1cccc(=O)c2c(C)n(Cc3ccc(Cl)cc3)c(C)c12 | Plasmodium falciparum | parasite growth, SYBR Green | 3D7 |  | EC50 | 590 nM |
| CC(C(=O)NCc1ccccc1)c1cccc(C(OC(=O)NCc2ccccc2)c2ccccc2)c1 (stereo not shown) | FM3A | cell growth or viability |  | 48 h | IC50 | 14000 nM |
| CO[C@H]1/C=C/O[C@@]2(C)Oc3c(C)c(O)c4c(O)c(c(/C=N/N5CCN(C)CC5)c(O)c4c3C2=O)NC(=O)/C(C)=C\C=C\[C@H](C)[C@H](O)[C@@H](C)[C@@H](O)[C@@H](C)[C@H](OC(C)=O)[C@@H]1C | Mycolicibacterium aurum | microbial growth, agar dilution |  |  | MIC | 0.78 µg/mL (≈ 0.948 µM) |
| COc1cc2c(cc1OS(N)(=O)=O)CCN(Cc1cc(Br)c(OC)c(OC)c1)C2 | CNSSF-539 | cell growth or viability, SRB |  |  | GI50 | 22 nM |
| C[C@]12CC[C@H](O)C[C@@H]1CC[C@@H]1[C@@H]2CC[C@]2(C)[C@@H]([N+](=O)[O-])CC[C@@H]12 |  | 6 Hz seizures | mouse | intraperitoneal | ED50 | 83 mg/kg |
| CCCCCCCCCCOc1cc2c(O)c(C(=O)OCC)cnc2cc1OCC | Plasmodium falciparum | parasite growth, SYBR Green | W2 | blood stage | IC50 | < 5.7 nM |
| CCCn1c(O)nnc1SCC(=O)Nc1cc(C(F)(F)F)ccc1Cl | Plasmodium falciparum | parasite growth, SYBR Green | 3D7 |  | EC50 | 66.6 nM |
